From PubChem BioAssay come the findings set out here.

A short description of test [1]: inhibitors of TNFa-induced NFkB p65 translocation, primary screen, imaging, HUVEC, MLSMR starter and 10KST1 sets (AID 438;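 active means inhibition above 20% together with a positive visual image hit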;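 further: compound added about 3h40 before a 20 min TNFalpha stimulation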;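 on inhibition: signal is the nuclear over cytoplasmic p65 intensity ratio per well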). Particulars: HUVEC TNFa-induced p65 nuclear translocation; cell count: measured here: nuclei count (cytotoxicity indicator), at 2.08 µM; inhibition: at 2 µM, stronger effect = higher value, 0% TNFa-plus-vehicle, 100% no-TNFa wells.
A short description of test [2]: reduction of polyQ htt aggregates in cells – imaging, exon1htt(103Q)mCFP cells, high-content imaging, primary screen (AID 483;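 active means visual image review flags a hit and inhibition of aggregation exceeds 20%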;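 further: compound exposure lasted 3 days before fixation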;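 on nuclei count: percent of the per-plate median nuclei count of sample wells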). Conditions: exon1htt(103Q)mCFP cell line, aggregate imaging, at 2 µM; inhibition of aggregation: stronger effect = higher value; nuclei count: measured here: cell count, toxicity.
Test [3] can be described thus: endothelial E-selectin expression blockers – imaging, HUVEC, immunofluorescence, MLSMR starter and 10KST1 sets, primary screen (AID 487;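 active means visually confirmed hit in the image check and inhibition above 20%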;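 on inhibition: signal is fraction of cell area covered by stained E-selectin grains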;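 on nuclei count: 100% = median nuclei count of all wells on the same plate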). Conditions: HUVEC TNFalpha-induced E-selectin immunofluorescence imaging, at 2 µM; inhibition: stronger effect = higher value; nuclei count: measured here: cell number, toxicity.
The target of test [4] is Voltage-gated potassium channel subunit beta-2 (Rattus norvegicus) (UniProt P62483). Put plainly: inhibitors of rat Kvbeta2 reductase activity – biochemical, NADPH fluorescence, primary screen (AID 622).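 Further: slope of raw intensity against log time taken from 70 to 1610 s.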 Particulars: recombinant KvBeta, 4-cyanobenzaldehyde reduction, at 10 µM, stronger effect = higher value.
Voltage-gated potassium channel subunit beta-2 (Rattus norvegicus), sequence (P62483 whole entry, looked up): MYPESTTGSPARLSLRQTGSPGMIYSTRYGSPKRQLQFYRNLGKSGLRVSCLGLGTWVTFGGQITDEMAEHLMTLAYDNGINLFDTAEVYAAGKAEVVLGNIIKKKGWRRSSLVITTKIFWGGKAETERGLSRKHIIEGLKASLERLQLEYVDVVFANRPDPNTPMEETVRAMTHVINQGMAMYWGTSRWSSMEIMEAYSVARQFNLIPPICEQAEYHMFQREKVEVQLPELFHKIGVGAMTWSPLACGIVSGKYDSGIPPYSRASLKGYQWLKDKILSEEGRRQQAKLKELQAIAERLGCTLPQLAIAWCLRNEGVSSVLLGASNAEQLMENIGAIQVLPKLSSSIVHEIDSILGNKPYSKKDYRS
Test [5] has the same target. The test can be described thus: enhancers of rat Kvbeta2 NADPH turnover – biochemical, NADPH fluorescence, primary screen (AID 623;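 active means NADPH fluorescence slope more negative than the mean of all samples by about 3 SD, 99.7% confidence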;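 further: fluorescence intensity change per second fitted from 20 to 320 s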). Particulars: Recombinant KvBeta, NADPH fluorescence decrease slope, 10 min; at 10 µM; stronger effect = lower value.
For test [6], the target named is Muscarinic acetylcholine receptor M4 (Homo sapiens) (UniProt P08173). Put plainly: M4-linked GIRK flux change, two-sided – cell-based, HEK293 M4/GIRK, thallium flux, BTC-AM, M4 allosteric agonist project, primary screen (AID 625;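 active means fluorescence slope after compound addition differing from the mean of all tested samples at 99.7% confidence, mostly higher but some lower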;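 further: thallium influx through GIRK channels coupled to M4 in HEK293 cells with BTC-AM dye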). Conditions: at 10 µM, actives lie on both sides. The method in brief:
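System: HEK293 cells with M4 receptor and GIRK channels | Incubation: Cells overnight at 37 °C, BTC-AM loading 1 h, reads 2 min total | Technique: Kinetic BTC-AM fluorescence sampled at 1 Hz, 10 s pre-addition baseline | Measure: Post-addition slope, 15–24 s, of baseline-normalized fluorescence | Control set: Carbachol positive, DMSO negative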

A short description of test [7]: blockers of RIG-like receptor reporter activation – cell-based, Sendai virus stimulus, luciferase, 10K MLSCN set, TLR/RLR signaling modifier project, primary screen (AID 602276;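 active means inhibition at or above 50% at 10 µM; inactive means inhibition below 50%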;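 further: firefly luciferase from ISG56 promoter only with Renilla not read in this screen; 0% = Sendai virus plus DMSO and 100% = medium plus DMSO without virus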). Conditions: HEK293 RL24 IRF3 luciferase reporter, at 10 µM, stronger effect = higher value.
Test [8] can be described thus: TLR3 IRF3 reporter activation blockers – cell-based, poly I:C stimulus, luciferase, 10K MLSCN set, primary screen (AID 602277;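 active means inhibition of the reporter signal at or above 50%; inactive means inhibition below 50%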). Particulars: HEK293-TLR3 RL24 IRF3 luciferase reporter, at 10 µM, stronger effect = higher value.

The source made the active and inactive calls.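 How the source made its calls, unless noted: active means fluorescence slope higher than the sample average by over 3 SD (cut at about -0.22 in these data, passing the limit was not always enough); inactive means the rest.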

Muscarinic acetylcholine receptor M4 (Homo sapiens), sequence (P08173 whole entry, looked up): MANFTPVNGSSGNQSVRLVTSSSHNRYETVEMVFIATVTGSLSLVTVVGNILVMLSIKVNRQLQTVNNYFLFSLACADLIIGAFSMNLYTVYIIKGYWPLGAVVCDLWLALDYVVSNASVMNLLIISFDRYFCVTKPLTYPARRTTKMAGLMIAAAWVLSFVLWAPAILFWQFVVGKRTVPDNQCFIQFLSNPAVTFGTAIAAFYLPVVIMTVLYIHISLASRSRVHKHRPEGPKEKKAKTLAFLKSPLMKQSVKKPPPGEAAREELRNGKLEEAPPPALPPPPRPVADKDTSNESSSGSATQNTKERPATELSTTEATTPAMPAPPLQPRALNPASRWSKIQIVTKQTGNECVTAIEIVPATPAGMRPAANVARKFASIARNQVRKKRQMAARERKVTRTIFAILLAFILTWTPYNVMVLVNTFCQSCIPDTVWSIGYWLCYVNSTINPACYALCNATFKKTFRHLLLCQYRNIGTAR

As to `Cc1ccc(NC(=O)Cn2cccc2)cc1Cl`, the cell count in test [1] was found to be 655. The inhibition is -12.9% (inactive) in test [1], -4.1% (inactive) in test [3], 8.59% (inactive) in test [7] and -12.8% (inactive) in test [8]. Besides, in test [2], the inhibition of aggregation is 7% (inactive). For the same compound, the nuclei count amounted to 115% in test [2] and 103% in test [3]. The results for the fluorescence slope in test [4] and in test [6] were -0.324 (inactive) and 0.00925 (inactive), respectively. Moreover, the NADPH fluorescence slope in test [5] is -5.7e-05 (inactive).
Take `CCC(=O)N1CCc2cc(S(=O)(=O)CCC(=O)Nc3c(C)n(C)n(-c4ccccc4)c3=O)ccc21`: in test [1], the cell count stood at 598. Further, the inhibition in test [1] is 7.7% (inactive); in test [3], -110% (inactive); in test [7], 2.43% (inactive); in test [8], 13.1% (inactive). In addition, the inhibition of aggregation in test [2] is -10.8% (inactive). Moreover, the nuclei count in test [2] is 116%; in test [3] it was 121%. The values for the fluorescence slope in test [4] and in test [6] were -0.434 (inactive) and 0.00486 (inactive), respectively. Moreover, in test [5], the NADPH fluorescence slope was 0.000106 (inactive).
Regarding `Cc1cc(NC(=O)COc2cccc3cccnc23)no1`, the cell count in test [1] was 465. Besides, the inhibition in test [1] was 2% (inactive); in test [3], -67.8% (inactive); in test [7] it was -7.48% (inactive); in test [8], -15.6% (inactive). The inhibition of aggregation in test [2] is 11.9% (inactive). Also, the nuclei count stood at 103% in test [2] and 106% in test [3]. The fluorescence slope is -0.385 (inactive) in test [4] and 0.00637 (inactive) in test [6]. The NADPH fluorescence slope in test [5] was -2.5e-05 (inactive).
On to `CCOC(=O)c1cccc(NC(=O)CSc2nc3ccccc3c(=O)n2CC)c1`, for which the cell count in test [1] was 360. The inhibition in test [1] is 4.2% (inactive); in test [3] it was -1.3% (inactive); in test [7], 9.39% (inactive); in test [8], 18.3% (inactive). Besides, the inhibition of aggregation in test [2] was 7.7% (inactive). For the same compound, the values for the nuclei count in test [2] and in test [3] were 98.9% and 104%, respectively. Also, the fluorescence slope in test [4] is -0.465 (inactive); in test [6], 0.00728 (inactive). The NADPH fluorescence slope in test [5] was 2.3e-05 (inactive).
As for `CC(=O)N1CCc2cc(S(=O)(=O)NCCC3=CCCCC3)ccc21`, in test [1], the cell count came to 399. Moreover, the inhibition in test [1] is 3.5% (inactive); in test [3], -71.2% (inactive); in test [7], 12.2% (inactive); in test [8] it was -2.52% (inactive). Further, the inhibition of aggregation in test [2] was -11.2% (inactive). For the same compound, the values for the nuclei count in test [2] and in test [3] were 123% and 141%, respectively. Also, the fluorescence slope was -0.425 (inactive) in test [4] and 0.00546 (inactive) in test [6]. In addition, in test [5], the NADPH fluorescence slope was 3.5e-05 (inactive).
As for `O=C(CCCN1C(=O)c2ccccc2C1=O)Oc1ccc(F)cc1`, the cell count in test [1] is 735. Besides, the inhibition in test [1] was -11.6% (inactive); in test [3] it was 17.3% (inactive); in test [7], 12.5% (inactive); in test [8] it was 18.6% (inactive). The inhibition of aggregation in test [2] was -0.5% (inactive). The results for the nuclei count in test [2] and in test [3] were 106% and 96.8%, respectively. The fluorescence slope was -0.512 (inactive) in test [4] and 0.00485 (inactive) in test [6]. The NADPH fluorescence slope in test [5] was 1.4e-05 (inactive).
As for `Cc1c(C(=O)NCc2ccccn2)oc2ccccc12`, the cell count in test [1] came out at 328. The inhibition in test [1] was -4.1% (inactive); in test [3], 44.5% (inactive); in test [7], -29.5% (inactive); in test [8], -79.6% (inactive). The inhibition of aggregation in test [2] was -3.8% (inactive). Further, the values for the nuclei count in test [2] and in test [3] were 86% and 49.4%, respectively. The fluorescence slope is -0.514 (inactive) in test [4] and 0.00478 (inactive) in test [6]. For the same compound, the NADPH fluorescence slope in test [5] is 8.6e-06 (inactive).
In the case of `Cc1c(NS(=O)(=O)c2ccc3c(c2)c(=O)n(C)c(=O)n3C)c(=O)n(-c2ccccc2)n1C`, the cell count in test [1] was 394. Besides, the inhibition in test [1] is -4.4% (inactive); in test [3] it was -27.8% (inactive); in test [7], 11.2% (inactive); in test [8], 25% (inactive). For the same compound, the inhibition of aggregation in test [2] was -4.4% (inactive). In addition, the nuclei count in test [2] amounted to 124%; in test [3], 115%. Besides, the fluorescence slope in test [4] was -0.412 (inactive); in test [6] it was 0.00512 (inactive). Further, the NADPH fluorescence slope in test [5] is 0.000112 (inactive).
In the case of `COc1ccccc1NC(=O)C1CC(=O)N(c2ccc(F)cc2)C1` (centres undefined), the cell count in test [1] is 402. Moreover, the inhibition in test [1] is 4.5% (inactive); in test [3] it was -46.4% (inactive); in test [7], -15.4% (inactive); in test [8], -26.4% (inactive). For the same compound, the inhibition of aggregation in test [2] is 13.8% (inactive). The values for the nuclei count in test [2] and in test [3] were 101% and 110%, respectively. Besides, the fluorescence slope in test [4] was -0.583 (inactive); in test [6] it was 0.00373 (inactive). Besides, the NADPH fluorescence slope in test [5] was -9.7e-05 (inactive).
For `Cc1ccc(-n2c3c(cc(C(=O)O)c2=O)C(=O)CC(C)(C)C3)cc1`, the cell count in test [1] came out at 418. Also, the inhibition is 2.8% (inactive) in test [1], 3.1% (inactive) in test [3], 17% (inactive) in test [7] and 24.4% (inactive) in test [8]. Further, in test [2], the inhibition of aggregation is 6.9% (inactive). Also, the nuclei count in test [2] came to 109%; in test [3], 110%. Also, the fluorescence slope was -0.377 (inactive) in test [4] and 0.00507 (inactive) in test [6]. In addition, the NADPH fluorescence slope in test [5] was 4.6e-05 (inactive).
On to `O=C1CSC(c2cn(-c3ccccc3)nc2-c2ccccc2)N1Cc1ccco1` (centres undefined), for which the cell count in test [1] turned out to be 480. In addition, the inhibition in test [1] was -6.3% (inactive); in test [3], -89.3% (inactive); in test [7] it was -1.04% (inactive); in test [8] it was 11.5% (inactive). In test [2], the inhibition of aggregation is 5.2% (inactive). In addition, the nuclei count in test [2] was found to be 108%; in test [3], 88.2%. For the same compound, the fluorescence slope was -0.568 (inactive) in test [4] and 0.00714 (inactive) in test [6]. Besides, in test [5], the NADPH fluorescence slope is -2.8e-05 (inactive).
On to `NC1=NC(c2ccc(Cl)cc2)n2c(nc3ccccc32)N1` (centres undefined), for which the cell count in test [1] came to 780. The inhibition is 3.5% (inactive) in test [1], -15.2% (inactive) in test [3], 16.5% (inactive) in test [7] and 18.6% (inactive) in test [8]. In test [2], the inhibition of aggregation was -8.4% (inactive). Further, the nuclei count in test [2] came to 125%; in test [3] it was 113%. The values for the fluorescence slope in test [4] and in test [6] were -0.584 (inactive) and 0.00539 (inactive), respectively. Also, in test [5], the NADPH fluorescence slope is 1.3e-05 (inactive).
As for `Cc1ccc(-c2cc(C(=O)Nc3cc(C)ccc3C)[nH]n2)c(O)c1`, the cell count in test [1] amounted to 390. Also, the inhibition in test [1] is -4.3% (inactive); in test [3] it was -50.5% (inactive); in test [7], -2.53% (inactive); in test [8] it was -27.3% (inactive). In addition, the inhibition of aggregation in test [2] was 3.8% (inactive). The nuclei count in test [2] came to 120%; in test [3] it was 144%. Also, the fluorescence slope in test [4] was -0.362 (inactive); in test [6] it was 0.00727 (inactive). The NADPH fluorescence slope in test [5] was 2.9e-05 (inactive).
For the compound `CCn1nnnc1SCC(=O)Nc1nnc(C(C)C)s1`, the cell count in test [1] is 324. In addition, the inhibition in test [1] is -3% (inactive); in test [3], 1% (inactive); in test [7], 5.57% (inactive); in test [8], -1.53% (inactive). Further, the inhibition of aggregation in test [2] was 21.9% (inactive). The nuclei count in test [2] was found to be 96.2%; in test [3], 116%. Further, the fluorescence slope is -0.361 (inactive) in test [4] and 0.0049 (inactive) in test [6]. Also, in test [5], the NADPH fluorescence slope was -4.7e-05 (inactive).

Usually inhibition stands for the relative decrease from the control value, in per cent.
